Assay [1] has as its system DyLight649-conjugated donkey anti-human IgG antibody. Briefly: NHS glycan array, binding of secondary antibody. To be noted: NHS slide.
Assay [2] deals with PG16. Briefly: Glycan microarray on ACG slide, PG16 binding. On the set-up: species or system human. Particulars: ACG surface, 100 μM printed, serial dilution experiment. In a few lines: (§1)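 Glycans I–XI carry a phosphonic acid tail and immobilize spontaneously and covalently on an aluminium oxide-coated glass (ACG) slide. Glycan concentration sets density and spacing. The printed array is incubated with antibody, then with a secondary antibody, and read by fluorescence. Surface dissociation constants (K_D surf) for glycan–antibody binding are derived from the signals.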

Assay [3] relates to PG16. The assay is described as follows: Glycan microarray on NHS-activated glass slide, PG16 binding. On the set-up: species or system human. To be noted: glycans printed at 100 μM.
The test system of a further assay is PGTs 141–144. The assay is described as follows: Glycan microarray on ACG slide, PGTs 141–144 binding. On the set-up: species or system human. To be noted: panel of glycans I–XI on ACG slide. In a few lines:
as §1

For the compound Man4GlcAc2 [glycan 5], the “fluorescent signal from non-specific binding of secondary antibody” value in assay [1] was “strong fluorescent signal”.
Turning to Man5GlcNAc2 [IV], the PG16 binding result in the assay on PG16 [2] was “unable to detect”; in the assay with PG16 [3], “could not observe binding”.
For the compound `CC(=O)N[C@H]1[C@H](O[C@H]2[C@H](O)[C@@H](NC(C)=O)C(O)O[C@@H]2CO)O[C@H](CO)[C@@H](O[C@@H]2O[C@H](CO[C@H]3O[C@H](CO[C@H]4O[C@H](CO)[C@@H](O)[C@H](O)[C@@H]4O[C@H]4O[C@H](CO)[C@@H](O)[C@H](O)[C@@H]4O)[C@@H](O)[C@H](O[C@H]4O[C@H](CO)[C@@H](O)[C@H](O)[C@@H]4O[C@H]4O[C@H](CO)[C@@H](O)[C@H](O)[C@@H]4O)[C@@H]3O)[C@@H](O)[C@H](O[C@H]3O[C@H](CO)[C@@H](O)[C@H](O)[C@@H]3O[C@H]3O[C@H](CO)[C@@H](O)[C@H](O)[C@@H]3O[C@H]3O[C@H](CO)[C@@H](O)[C@H](O)[C@@H]3O)[C@@H]2O)[C@@H]1O` (stereo partly shown) [Man9GlcNAc2], the “PGTs 141–144 binding” value with PGTs 141–144 is listed as “significant decrease in the affinity”.

Values taken from PMC4806563 (Nature chemistry, 2016).
